Measurements as given in ChEMBL document CHEMBL3228024, “Prodrug analogues of the antitumor alkaloid camptothecin” (1979).

Assays:
Format in all cases: functional
[1] = tested on: P388; test: Antitumor activity against mouse P388 cells allografted in mouse assessed as increase in mouse survival time at 45 mg/kg, iv for 4 to 9 days relative to control
How it was run: (§1)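 Run under NCI protocols 3LE21 (L1210) and 3PS31 (P388) in mice, six mice per test group. Drug was injected daily for 9 days, with 20–30 uninjected control animals. Mean or median survival time of the treated group was divided by that of controls and multiplied by 100, then reported as percentage increase in life span.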

[2] = tested on: P388; test: Antitumor activity against mouse P388 cells allografted in mouse assessed as increase in mouse survival time at 23 mg/kg, iv for 4 to 9 days relative to control; how it was run: as §1
[3] = tested on: P388; test: Antitumor activity against mouse P388 cells allografted in mouse assessed as increase in mouse survival time at 6.4 mg/kg, iv for 4 to 9 days relative to control; how it was run: as §1
[4] = tested on: P388; test: Cytotoxicity against mouse P388 cells
[5] = tested on: L1210; test: Antitumor activity against mouse L1210 cells allografted in mouse assessed as increase in mouse survival time at 5.1 mg/kg, iv for 4 to 9 days relative to control; how it was run: as §1
[6] = Cytotoxicity against human 9KB cells relative to camptothecin
[7] = tested on: P388; test: Antitumor activity against mouse P388 cells allografted in mouse assessed as increase in mouse survival time at 18.9 mg/kg, iv for 4 to 9 days relative to control; how it was run: as §1
[8] = tested on: L1210; test: Antitumor activity against mouse L1210 cells allografted in mouse assessed as increase in mouse survival time at 18.9 mg/kg, iv for 4 to 9 days relative to control; how it was run: as §1
[9] = Cytotoxicity against human 9KB cells
[10] = tested on: P388; test: Cytotoxicity against mouse P388 cells relative to camptothecin
[11] = tested on: P388; test: Antitumor activity against mouse P388 cells allografted in mouse assessed as increase in mouse survival time at 5.1 mg/kg, iv for 4 to 9 days relative to control; how it was run: as §1
[12] = tested on: L1210; test: Antitumor activity against mouse L1210 cells allografted in mouse assessed as increase in mouse survival time at 62.5 mg/kg, iv for 4 to 9 days relative to control; how it was run: as §1
[13] = tested on: L1210; test: Cytotoxicity against mouse L1210 cells
[14] = tested on: L1210; test: Cytotoxicity against mouse L1210 cells relative to camptothecin
[15] = tested on: P388; test: Antitumor activity against mouse P388 cells allografted in mouse assessed as increase in mouse survival time at 2.5 mg/kg, iv for 6 days relative to control
How it was run: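 NCI P388 protocol 3PS31 in mice, six mice per test group. Drug was injected daily for only 6 days, with 20–30 uninjected controls. The value is the mean or median survival time of treated mice over that of controls ×100, reported as percentage increase in life span.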

[16] = tested on: P388; test: Antitumor activity against mouse P388 cells allografted in mouse assessed as increase in mouse survival time at 6.5 mg/kg, iv for 4 to 9 days relative to control
How it was run: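 Mice bearing P388 leukemia (NCI protocol 3PS31), six mice per test, drug injected daily for 9 days (in some tests for only 6 days). Controls were 20–30 animals receiving no injection. Activity was expressed as mean/median survival time of the test group divided by that of the control group ×100.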

[17] = tested on: L1210; test: Antitumor activity against mouse L1210 cells allografted in mouse assessed as increase in mouse survival time at 6.5 mg/kg, iv for 4 to 9 days relative to control; how it was run: as §1
[18] = tested on: P388; test: Antitumor activity against mouse P388 cells allografted in mouse assessed as increase in mouse survival time at 1.4 mg/kg, iv for 4 to 9 days relative to control; how it was run: as §1
[19] = tested on: Lewis lung carcinoma cell line; test: Antitumor activity against mouse LLC cells allografted in mouse assessed as increase in mouse survival time at 4 mg/kg, iv for 4 to 9 days relative to control
How it was run: (§2)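 Run under NCI protocols 3B131 (B-16 melanocytic melanoma) and 3LL32 (Lewis lung carcinoma) in mice, ten mice per test group. Drug was injected every 4 days, with 20–30 uninjected control animals. Mean or median survival of treated mice over that of controls ×100 was reported as percentage increase in life span.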

[20] = tested on: L1210; test: Antitumor activity against mouse L1210 cells allografted in mouse assessed as increase in mouse survival time at 0.5 mg/kg, iv for 4 to 9 days relative to control; how it was run: as §1
[21] = tested on: P388; test: Antitumor activity against mouse P388 cells allografted in mouse assessed as increase in mouse survival time at 4.3 mg/kg, iv for 4 to 9 days relative to control; how it was run: as §1
[22] = tested on: B16; test: Antitumor activity against mouse B16 cells allografted in mouse assessed as increase in mouse survival time at 43.5 mg/kg, iv for 4 to 9 days relative to control; how it was run: as §2
[23] = tested on: P388; test: Antitumor activity against mouse P388 cells allografted in mouse assessed as increase in mouse survival time at 12.8 mg/kg, iv for 4 to 9 days relative to control; how it was run: as §1
[24] = tested on: Lewis lung carcinoma cell line; test: Antitumor activity against mouse LLC cells allografted in mouse assessed as increase in mouse survival time at 15.7 mg/kg, iv for 4 to 9 days relative to control; how it was run: as §2
[25] = tested on: L1210; test: Antitumor activity against mouse L1210 cells allografted in mouse assessed as increase in mouse survival time at 1.4 mg/kg, iv for 4 to 9 days relative to control; how it was run: as §1
[26] = tested on: P388; test: Antitumor activity against mouse P388 cells allografted in mouse assessed as increase in mouse survival time at 0.5 mg/kg, iv for 4 to 9 days relative to control; how it was run: as §1
[27] = tested on: B16; test: Antitumor activity against mouse B16 cells allografted in mouse assessed as increase in mouse survival time at 4.9 mg/kg, iv for 4 to 9 days relative to control; how it was run: as §2
[28] = tested on: Lewis lung carcinoma cell line; test: Antitumor activity against mouse LLC cells allografted in mouse assessed as increase in mouse survival time at 48 mg/kg, iv for 4 to 9 days relative to control; how it was run: as §2
[29] = tested on: L1210; test: Antitumor activity against mouse L1210 cells allografted in mouse assessed as increase in mouse survival time at 4.3 mg/kg, iv for 4 to 9 days relative to control; how it was run: as §1
[30] = tested on: B16; test: Antitumor activity against mouse B16 cells allografted in mouse assessed as increase in mouse survival time at 14.8 mg/kg, iv for 4 to 9 days relative to control; how it was run: as §2
[31] = tested on: L1210; test: Antitumor activity against mouse L1210 cells allografted in mouse assessed as increase in mouse survival time at 12.8 mg/kg, iv for 4 to 9 days relative to control; how it was run: as §1

CC[C@@](O)(C(=O)NC(C)C)c1cc2n(c(=O)c1Cn1ccnc1)Cc1cc3ccccc3nc1-2
T/C [1]: 92%
T/C [2]: 89%
T/C [3]: 105%

CC[C@@](O)(C(=O)NC(C)C)c1cc2n(c(=O)c1CN1CCCC1)Cc1cc3ccccc3nc1-2
ED50 [4]: 1.1 ×10⁻⁴ umol/ml
T/C [5]: 109%
Activity [6]: 7.8%
T/C [7]: 126%
T/C [8]: 101%
ED50 [9]: 2.2 ×10⁻⁵ umol/ml
Activity [10]: 0.13%
T/C [11]: 111%
T/C [12]: 113%
ED50 [13]: 6.5 ×10⁻⁵ umol/ml
Activity [14]: 23%

C=CC(=O)OCc1c([C@@](O)(CC)C(=O)NC(C)C)cc2n(c1=O)Cc1cc3ccccc3nc1-2
ED50 [4]: 3.9 ×10⁻⁴ umol/ml
Activity [6]: 25%
T/C [15]: 165%
T/C [16]: 155%
ED50 [9]: 6.9 ×10⁻⁵ umol/ml
Activity [10]: 0.45%
ED50 [13]: 7.6 ×10⁻⁴ umol/ml
T/C [17]: 125%
Activity [14]: 2.7%

CC[C@@](O)(C(=O)NC(C)C)c1cc2n(c(=O)c1COC(C)=O)Cc1cc3ccccc3nc1-2
EC50 ([4]; Mus musculus, P388, read-out: ED50 (the source's name)): 7.4 µM
T/C [18]: 126%
Activity [6]: 2.8%
T/C [19]: 147%
T/C [20]: 110%
T/C [21]: 173%
T/C [22]: 114%
T/C [23]: 97%
ED50 [9]: 7.8 ×10⁻⁴ umol/ml
Activity [10]: 0.08%
T/C [24]: 166%
T/C [25]: 116%
T/C [26]: 126%
T/C [27]: 100%
T/C [28]: 156%
T/C [29]: 147%
T/C [30]: 105%
T/C [31]: 105%
